Measurements taken from ChEMBL document CHEMBL4406821, “Novel dual inhibitors targeting CDK4 and VEGFR2 synergistically suppressed cancer progression and angiogenesis” (Eur J Med Chem, 2019).
The source made the active and inactive calls. No cut-off for these calls is given here.

How the values were obtained:
[1] = biological target: CDK4/Cyclin D3 (Homo sapiens) (UniProt P11802+P30281); assay: Inhibition of recombinant full length human CDK4/Cyclin D3 using Rb-fragmen as substrate at 1 uM incubated for 40 mins by [gamma-33P]-ATP based radiometric assay relative to control; format: protein-complex assay
Method in brief: (§1)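 Kinase panel profiling at 1 μM performed by Eurofins KinaseProfiler; percent inhibition reported as mean of two independent experiments.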

[2] = biological target: Activin receptor type-1-like (Homo sapiens) (UniProt P37023); assay: Inhibition of recombinant human ALK1 (142 to end residues) at 1 uM using casein as substrate incubated for 40 mins in presence of [gamma-33P]-ATP by scintillation counting method relative to control; method in brief: as §1
[3] = biological target: Calcium/calmodulin-dependent protein kinase type 1B (Homo sapiens) (UniProt Q6P2M8); assay: Inhibition of recombinant full length human CAMKIbeta at 1 uM using KKLRRTLSFAEP as substrate incubated for 40 mins in presence of [gamma-33P]-ATP by scintillation counting method relative to control; method in brief: as §1
[4] = biological target: Casein kinase I isoform gamma-3 (Homo sapiens) (UniProt Q9Y6M4); assay: Inhibition of recombinant human CK1gamma3 (1 to 330 residues) at 1 uM using KRRRALS(p)VAS as substrate incubated for 40 mins in presence of [gamma-33P]-ATP by scintillation counting method relative to control
Method in brief: (§2)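 Tested at a single 1 uM in an outsourced commercial kinase-profiling panel, read as percent inhibition. Each value is the mean of two independent experiments.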

[5] = biological target: Ephrin type-A receptor 3 (Homo sapiens) (UniProt P29320); assay: Inhibition of recombinant human EPhA3 (578 to end residues) at 1 uM using poly(Glu, Tyr) 4:1 as substrate incubated for 40 mins in presence of [gamma-33P]-ATP by scintillation counting method relative to control
[6] = biological target: Ephrin type-A receptor 7 (Homo sapiens) (UniProt Q15375); assay: Inhibition of recombinant human EPhA7 (613 to 909 residues) at 1 uM using KTFCGTPEYLAPEVRREPRILSEEEQEMFRDFDYIADWC as substrate incubated for 40 mins in presence of [gamma-33P]-ATP by scintillation counting method relative to control
[7] = biological target: Ephrin type-B receptor 3 (Homo sapiens) (UniProt P54753); assay: Inhibition of recombinant human EPhB3 (599 to 920 residues) at 1 uM using poly (Glu, Tyr) 4:1 as substrate incubated for 40 mins in presence of [gamma-33P]-ATP by scintillation counting method relative to control
[8] = biological target: Tyrosine-protein kinase Fyn (Homo sapiens) (UniProt P06241); assay: Inhibition of recombinant full length human FYN at 1 uM using KVEKIGEGTYGVVYK as substrate incubated for 40 mins in presence of [gamma-33P]-ATP by scintillation counting method relative to control; method in brief: as §1
[9] = biological target: MAP kinase-activated protein kinase 2 (Homo sapiens) (UniProt P49137); assay: Inhibition of recombinant human MAPKAPK2 (46 to end residues) at 1 uM using KKLNRTLSVA as substrate incubated for 40 mins in presence of [gamma-33P]-ATP by scintillation counting method relative to control
[10] = biological target: Serine/threonine-protein kinase 38-like (Homo sapiens) (UniProt Q9Y2H1); assay: Inhibition of recombinant human NDR2 (83 to end residues) at 1 uM using RSRSRSRSRSRSRSR as substrate incubated for 40 mins in presence of [gamma-33P]-ATP by scintillation counting method relative to control
[11] = biological target: MAP kinase-activated protein kinase 5 (Homo sapiens) (UniProt Q8IW41); assay: Inhibition of recombinant human full length PRAK at 1 uM using KKLRRTLSVA as substrate incubated for 40 mins in presence of [gamma-33P]-ATP by scintillation counting method relative to control
[12] = system: Platelet-derived growth factor receptor alpha (Homo sapiens), P16234 [D842V]; assay: Inhibition of recombinant human PDGFRalpha D842V mutant (550 to end residues) at 1 uM using GGMEDIYFEFMGGKKK as substrate incubated for 40 mins in presence of [gamma-33P]-ATP by scintillation counting method relative to control; method in brief: as §2
[13] = biological target: Tyrosine-protein kinase FRK (Homo sapiens) (UniProt P42685); assay: Inhibition of recombinant human PTK5 (218 to end residues) at 1 uM using GGEEEEYFELVKKKK as substrate incubated for 40 mins in presence of [gamma-33P]-ATP by scintillation counting method relative to control
[14] = biological target: Tyrosine-protein kinase Yes (Homo sapiens) (UniProt P07947); assay: Inhibition of recombinant human full length YES at 1 uM using poly(Glu, Tyr) 4:1 as substrate incubated for 40 mins in presence of [gamma-33P]-ATP by scintillation counting method relative to control
[15] = biological target: Fibroblast growth factor receptor 4 (Homo sapiens) (UniProt P22455); assay: Inhibition of recombinant human FGFR4 (442 to 755 residues) at 1 uM using poly(Glu, Tyr) 4:1 as substrate incubated for 40 mins in presence of [gamma-33P]-ATP by scintillation counting method relative to control; method in brief: as §2
[16] = biological target: SRSF protein kinase 2 (Homo sapiens) (UniProt P78362); assay: Inhibition of recombinant human SRPK2 (46 to end residues) at 1 uM using RSRSRSRSRSRSRSR as substrate incubated for 40 mins in presence of [gamma-33P]-ATP by scintillation counting method relative to control
[17] = system: PI3-kinase p110-alpha/p85-alpha (Homo sapiens), P27986+P42336 [H1047R]; assay: Inhibition of recombinant human full length PI3K p110alpha/p85alpha H1047R mutant at 1 uM using phosphatidylinositol 4,5-bisphosphate as substrate incubated for 40 mins in presence of [gamma-33P]-ATP by scintillation counting method relative to control; format: protein-complex assay
[18] = system: SiHa; assay: Antitumor activity against human SiHa cells xenografted in NOD/SCID BALB/c mouse assessed as reduction in tumor weight at 10 to 40 mg/kg, po administered for 21 days; format: functional, organism-based
[19] = Toxicity in NOD/SCID BALB/c mouse xenografted with human SiHa cells assessed as effect on blood parameter by measuring MPV at 40 mg/kg, po administered once two days for 4 times by hematology analyzer; format: organism-based; conditions: in vivo
[20] = Toxicity in BALB/c mouse assessed as effect on blood parameter by measuring MCHC at 40 mg/kg, po administered once two days for 4 times by hematology analyzer; conditions: in vivo
[21] = system: HeLa; assay: Induction of cell cycle arrest in human HeLa cells assessed as accumulation in G2/M phase at 80 nM incubated for 36 hrs by propidium iodide staining based flow cytometry; format: functional
Method in brief: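 Cells were treated with graded concentrations for 36 h, then fixed overnight in 70% ice-cold ethanol at 4°C and resuspended in PBS. Staining used 50 µg/ml PI plus 5 µg/ml RNase at 37°C for 30 min. DNA content was analysed by FACS to give G0/G1, S and G2/M fractions.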

Chain of Tyrosine-protein kinase Yes (Homo sapiens) (P07947 2-543 limits assumed): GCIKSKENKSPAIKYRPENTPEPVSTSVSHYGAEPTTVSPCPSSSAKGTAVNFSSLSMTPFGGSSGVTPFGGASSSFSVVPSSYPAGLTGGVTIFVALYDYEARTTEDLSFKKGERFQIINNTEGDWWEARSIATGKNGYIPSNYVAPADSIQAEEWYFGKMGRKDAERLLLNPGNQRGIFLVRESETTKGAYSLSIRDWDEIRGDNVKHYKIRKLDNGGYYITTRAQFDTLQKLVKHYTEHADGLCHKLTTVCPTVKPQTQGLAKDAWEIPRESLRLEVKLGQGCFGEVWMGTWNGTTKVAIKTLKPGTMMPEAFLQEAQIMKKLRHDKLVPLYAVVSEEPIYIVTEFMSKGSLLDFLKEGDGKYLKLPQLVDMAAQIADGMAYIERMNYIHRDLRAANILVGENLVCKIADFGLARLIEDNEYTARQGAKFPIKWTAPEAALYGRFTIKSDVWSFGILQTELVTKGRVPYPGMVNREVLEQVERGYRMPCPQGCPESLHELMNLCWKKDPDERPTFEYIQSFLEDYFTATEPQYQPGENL
Chain of SRSF protein kinase 2 (Homo sapiens) (P78362 whole entry, looked up): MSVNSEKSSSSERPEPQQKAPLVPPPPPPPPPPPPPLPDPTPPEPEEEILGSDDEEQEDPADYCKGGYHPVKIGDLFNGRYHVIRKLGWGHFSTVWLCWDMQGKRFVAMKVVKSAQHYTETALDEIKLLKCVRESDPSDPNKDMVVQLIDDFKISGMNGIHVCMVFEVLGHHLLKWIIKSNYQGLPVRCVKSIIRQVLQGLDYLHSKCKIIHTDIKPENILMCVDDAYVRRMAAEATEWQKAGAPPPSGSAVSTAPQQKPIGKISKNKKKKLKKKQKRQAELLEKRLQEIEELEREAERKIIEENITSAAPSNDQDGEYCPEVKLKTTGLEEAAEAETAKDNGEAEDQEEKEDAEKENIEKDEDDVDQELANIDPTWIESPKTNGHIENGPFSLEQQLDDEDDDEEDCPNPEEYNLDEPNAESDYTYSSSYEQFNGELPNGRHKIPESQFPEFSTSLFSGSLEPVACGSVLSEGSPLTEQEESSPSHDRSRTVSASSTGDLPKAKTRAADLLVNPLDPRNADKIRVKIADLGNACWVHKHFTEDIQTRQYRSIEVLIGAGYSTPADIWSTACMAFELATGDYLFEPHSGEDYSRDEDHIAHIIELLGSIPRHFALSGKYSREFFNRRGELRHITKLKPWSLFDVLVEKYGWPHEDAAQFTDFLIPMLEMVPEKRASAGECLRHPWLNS
Chain of Ephrin type-A receptor 3 (Homo sapiens) (P29320 whole entry, the tested form may be a part): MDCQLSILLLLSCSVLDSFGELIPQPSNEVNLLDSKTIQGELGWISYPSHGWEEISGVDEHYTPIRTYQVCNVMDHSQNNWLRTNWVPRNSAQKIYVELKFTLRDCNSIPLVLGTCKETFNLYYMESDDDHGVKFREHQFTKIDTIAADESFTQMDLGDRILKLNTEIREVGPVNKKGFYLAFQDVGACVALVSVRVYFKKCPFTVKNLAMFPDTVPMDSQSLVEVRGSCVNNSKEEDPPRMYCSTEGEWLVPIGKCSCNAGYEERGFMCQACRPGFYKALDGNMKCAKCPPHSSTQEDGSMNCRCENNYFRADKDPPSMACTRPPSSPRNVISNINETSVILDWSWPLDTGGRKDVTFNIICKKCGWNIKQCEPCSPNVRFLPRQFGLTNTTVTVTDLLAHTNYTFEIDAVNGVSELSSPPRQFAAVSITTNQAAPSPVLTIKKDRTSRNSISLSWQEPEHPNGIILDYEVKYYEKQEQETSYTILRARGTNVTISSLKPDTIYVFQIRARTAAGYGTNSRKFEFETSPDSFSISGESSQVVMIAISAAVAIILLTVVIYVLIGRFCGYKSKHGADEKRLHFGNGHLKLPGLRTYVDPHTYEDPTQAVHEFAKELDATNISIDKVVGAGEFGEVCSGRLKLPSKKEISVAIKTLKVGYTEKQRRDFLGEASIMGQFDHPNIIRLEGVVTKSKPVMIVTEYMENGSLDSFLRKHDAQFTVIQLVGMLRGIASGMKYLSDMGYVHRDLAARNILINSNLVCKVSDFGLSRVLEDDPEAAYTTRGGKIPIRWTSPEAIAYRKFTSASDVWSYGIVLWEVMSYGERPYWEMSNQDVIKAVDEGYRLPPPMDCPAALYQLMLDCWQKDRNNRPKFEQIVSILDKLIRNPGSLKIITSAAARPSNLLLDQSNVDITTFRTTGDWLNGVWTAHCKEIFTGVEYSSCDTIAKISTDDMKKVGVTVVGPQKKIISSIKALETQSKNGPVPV
Chain of Calcium/calmodulin-dependent protein kinase type 1B (Homo sapiens) (Q6P2M8 whole entry, the tested form may be a part, canonical isoform): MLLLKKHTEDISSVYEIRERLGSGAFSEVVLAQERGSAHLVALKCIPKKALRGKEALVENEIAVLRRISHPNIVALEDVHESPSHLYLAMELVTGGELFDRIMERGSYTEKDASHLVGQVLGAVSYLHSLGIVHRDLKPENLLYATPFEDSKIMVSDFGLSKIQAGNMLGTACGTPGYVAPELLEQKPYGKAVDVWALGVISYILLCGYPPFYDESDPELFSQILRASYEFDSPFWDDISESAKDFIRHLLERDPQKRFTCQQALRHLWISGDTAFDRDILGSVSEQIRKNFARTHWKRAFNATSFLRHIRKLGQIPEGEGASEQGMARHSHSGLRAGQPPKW
Chain of Fibroblast growth factor receptor 4 (Homo sapiens) (P22455 22-802 limits assumed): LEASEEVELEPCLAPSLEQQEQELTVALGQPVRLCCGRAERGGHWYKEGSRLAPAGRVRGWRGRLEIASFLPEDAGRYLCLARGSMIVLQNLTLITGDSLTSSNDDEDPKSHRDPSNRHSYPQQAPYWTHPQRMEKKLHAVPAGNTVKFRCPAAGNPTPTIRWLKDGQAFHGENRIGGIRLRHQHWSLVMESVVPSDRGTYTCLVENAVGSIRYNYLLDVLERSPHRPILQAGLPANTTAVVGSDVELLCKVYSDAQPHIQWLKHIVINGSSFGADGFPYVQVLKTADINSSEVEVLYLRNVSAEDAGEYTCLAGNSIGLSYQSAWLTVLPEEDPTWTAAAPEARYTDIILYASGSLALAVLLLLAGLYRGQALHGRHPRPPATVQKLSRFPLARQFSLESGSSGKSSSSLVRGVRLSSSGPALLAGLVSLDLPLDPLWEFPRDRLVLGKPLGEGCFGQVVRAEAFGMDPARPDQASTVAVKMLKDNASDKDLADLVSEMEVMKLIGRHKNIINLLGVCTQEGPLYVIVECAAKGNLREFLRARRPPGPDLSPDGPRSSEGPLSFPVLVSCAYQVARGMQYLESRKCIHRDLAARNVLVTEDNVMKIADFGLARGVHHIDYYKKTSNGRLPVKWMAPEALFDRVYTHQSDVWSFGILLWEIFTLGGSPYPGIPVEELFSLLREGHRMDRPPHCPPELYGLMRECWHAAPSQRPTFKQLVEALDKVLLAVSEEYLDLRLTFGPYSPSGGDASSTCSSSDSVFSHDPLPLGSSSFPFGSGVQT
Chain of Tyrosine-protein kinase FRK (Homo sapiens) (P42685 whole entry): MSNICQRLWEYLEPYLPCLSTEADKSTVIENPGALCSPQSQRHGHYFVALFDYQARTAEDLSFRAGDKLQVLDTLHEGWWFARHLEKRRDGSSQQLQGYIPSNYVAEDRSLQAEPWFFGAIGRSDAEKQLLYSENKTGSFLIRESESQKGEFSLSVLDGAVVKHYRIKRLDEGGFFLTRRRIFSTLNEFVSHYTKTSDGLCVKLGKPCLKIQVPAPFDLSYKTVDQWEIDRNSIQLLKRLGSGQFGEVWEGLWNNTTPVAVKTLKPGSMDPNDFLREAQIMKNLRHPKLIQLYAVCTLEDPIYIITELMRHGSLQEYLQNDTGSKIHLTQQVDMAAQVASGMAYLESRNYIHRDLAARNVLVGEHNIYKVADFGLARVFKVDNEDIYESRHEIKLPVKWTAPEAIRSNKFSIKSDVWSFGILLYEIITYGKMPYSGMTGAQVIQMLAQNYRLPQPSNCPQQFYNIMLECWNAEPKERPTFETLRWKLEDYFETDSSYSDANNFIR
Chain of Ephrin type-B receptor 3 (Homo sapiens) (P54753 whole entry, the tested form may be a part): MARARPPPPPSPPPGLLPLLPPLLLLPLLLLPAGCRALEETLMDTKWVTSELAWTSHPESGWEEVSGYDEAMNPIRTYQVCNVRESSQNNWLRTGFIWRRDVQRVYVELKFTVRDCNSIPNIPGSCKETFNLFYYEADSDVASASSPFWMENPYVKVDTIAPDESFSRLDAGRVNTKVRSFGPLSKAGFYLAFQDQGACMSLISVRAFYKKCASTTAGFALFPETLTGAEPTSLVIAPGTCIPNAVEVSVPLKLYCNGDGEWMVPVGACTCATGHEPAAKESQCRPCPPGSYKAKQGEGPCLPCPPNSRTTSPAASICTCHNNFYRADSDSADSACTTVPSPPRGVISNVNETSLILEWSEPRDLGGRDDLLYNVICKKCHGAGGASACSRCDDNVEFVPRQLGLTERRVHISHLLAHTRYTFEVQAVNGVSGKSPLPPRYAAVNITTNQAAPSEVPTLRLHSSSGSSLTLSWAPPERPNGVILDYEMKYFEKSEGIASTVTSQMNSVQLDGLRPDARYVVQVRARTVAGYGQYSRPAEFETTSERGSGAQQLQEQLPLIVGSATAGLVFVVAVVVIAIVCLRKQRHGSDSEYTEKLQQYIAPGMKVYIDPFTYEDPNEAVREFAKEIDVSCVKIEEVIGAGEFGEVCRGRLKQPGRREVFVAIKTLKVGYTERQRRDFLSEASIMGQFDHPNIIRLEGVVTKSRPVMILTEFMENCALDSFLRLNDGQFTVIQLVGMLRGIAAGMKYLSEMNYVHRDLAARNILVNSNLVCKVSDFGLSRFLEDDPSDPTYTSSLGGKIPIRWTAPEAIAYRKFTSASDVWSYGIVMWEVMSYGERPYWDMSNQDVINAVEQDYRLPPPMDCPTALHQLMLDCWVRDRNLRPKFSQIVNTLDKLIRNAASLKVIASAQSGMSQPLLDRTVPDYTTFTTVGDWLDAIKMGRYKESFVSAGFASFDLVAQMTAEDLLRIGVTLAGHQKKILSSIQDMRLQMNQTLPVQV

For `Cc1ccc(NC(=O)C2(C(=O)Nc3ccc(Nc4ncc(F)c(-c5cc(F)c6nc(C)n(C(C)C)c6c5)n4)cc3)CC2)cc1`, the inhibition [1] was 97%, the inhibition [2] was 58% and the inhibition [3] was 8%. For the same compound, the inhibition [4] was 0%, the inhibition [5] was 23% and the inhibition [6] was 81%. It also gave an inhibition [7] of 2%, an inhibition [8] of 32% and an inhibition [9] of 12%. For the same compound, the inhibition [10] was 33%, the inhibition [11] was 1% and the inhibition [12] was 48%. For the same compound, the inhibition [13] was 10%, the inhibition [14] was 31% and the inhibition [15] was 0%. The inhibition [16] was 17%, the inhibition [17] was 7% and the inhibition [18] was “Active”. For the same compound, the Activity [19] was “Non-Toxic” and the Activity [20] was “Non-Toxic”.
In the case of `COc1cc2nccc(Oc3ccc(NC(=O)C4(C(=O)Nc5ccc(F)cc5)CC4)cc3)c2cc1OC` [CABOZANTINIB], the Activity [21] is reported as “Active”.
